Bioassay records (PubChem BioAssay)
NR3A LBD binder – modulators (binders) of human NR3A ligand-binding domain; Tm shift relative to glycine control, % at 25 µM; 340,000 tested, 2.5% active; NR3A LBD differential scanning fluorimetry, Tm shift; 0% = protein alone, 100% = glycine-bound protein; AID 1259313;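 active means melting temperature shift of at least 10% of the positive control shift, at one fixed dose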
ZTA DNA inh – blocks Epstein-Barr virus ZTA, an EBNA-1 counter-screen; P03206; ZTA-DNA binding, fluorescence polarization; inhibition, % at 11 µM; 320,000 tested, 0.15% active; in the data active means inhibition above about 33%
Target sequence (P03206 whole entry, looked up): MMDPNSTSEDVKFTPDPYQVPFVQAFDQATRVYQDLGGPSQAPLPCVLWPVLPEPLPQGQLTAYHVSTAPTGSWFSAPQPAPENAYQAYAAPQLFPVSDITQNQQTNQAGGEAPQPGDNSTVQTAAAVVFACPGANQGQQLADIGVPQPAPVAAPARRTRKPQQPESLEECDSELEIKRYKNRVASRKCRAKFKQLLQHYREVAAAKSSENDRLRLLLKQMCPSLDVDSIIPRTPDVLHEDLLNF
DNA FID counter – counter-screen for HCV NS3 helicase inhibitors: DNA intercalator displacement; inhibition, % at 7.9 µM; DNA fluorescent intercalator displacement, fluorescence; 290,000 tested, 0.17% active; in the data active means inhibition above about 37%;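 further: 0% = vehicle and 100% = reference compound; higher means more ethidium bromide displaced from hairpin DNA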
NS3 helicase inh – blocks Hepatitis C virus NS3 helicase unwinding; NS3 helicase DNA unwinding, Cy5 molecular beacon fluorescence; inhibition, % at 10.9 µM; 290,000 tested, 0.56% active; AID 1800;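 active means inhibition above the mean of all tested compounds plus 3 SD, set per campaign, cut at about 35% in these data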;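 further: 0% = DMSO wells and 100% = thioflavine S control wells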
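Measured by: Cy5 fluorescence, 0 and 60 min reads / Assay system: NS3 helicase fragment of HCV / Control set: low DMSO, high thioflavine S at 110 µM / Times: 1 h reaction at 25 °C, ATP-initiated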
FGF22 binding – FGF22 (human) thermal shift binding; AID 651658; activity (Tm shift, normalised), % at 9.99 µM; 340,000 tested, 1.5% active; Q9HCT0; recombinant FGF22 thermal shift, SYPRO orange fluorescence; percent of sucrose octasulfate shift, DMSO zero;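 active means mean Tm shift, scaled 0 neutral to 100 positive control, at about 1.3% or above, every replicate too, limit read from the data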
Target sequence (Q9HCT0 whole entry, looked up): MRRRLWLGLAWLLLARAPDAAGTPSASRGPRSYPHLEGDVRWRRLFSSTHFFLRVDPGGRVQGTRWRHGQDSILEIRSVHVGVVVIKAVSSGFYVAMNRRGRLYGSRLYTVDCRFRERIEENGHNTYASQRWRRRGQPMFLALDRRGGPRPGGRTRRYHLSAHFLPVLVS
EBNA-1 inh – blocks EBNA-1 binding to DNA. EBNA-1 DNA binding, fluorescence polarization. 300,000 tested, 0.34% active. inhibition, % at 14.8 µM; in the data active means inhibition above about 28%
Starred values were filed as active, the others as inactive. This is a sample that favours compounds with a hit; in the whole collection about 3.6% have one here.

CC(C)Oc1ccc(Br)cc1C(=O)N/N=C/c1c[nH]c2ccccc12 was read as NR3A LBD binder 11*, ZTA DNA inh 2, DNA FID counter -15, NS3 helicase inh -2, FGF22 binding 0 and EBNA-1 inh -4.
Screening CCCNC(=O)Cn1c2ccccc2c2nc(=O)cc(C)n21 returned NR3A LBD binder 1, ZTA DNA inh 14, DNA FID counter -1, NS3 helicase inh 5, FGF22 binding 0 and EBNA-1 inh -3.
O=C(NCc1ccco1)c1ccc(F)c(S(=O)(=O)N2CCCCC2)c1 was read as NR3A LBD binder 3, ZTA DNA inh 17, DNA FID counter -9, NS3 helicase inh 13, FGF22 binding 43* and EBNA-1 inh 3.
For CS(=O)(=O)C1=NSC2=NC(=O)/C(=C\c3cccn3-c3ccc(Cl)cc3)C(=N)N21 the results were NR3A LBD binder 19*, ZTA DNA inh 18, DNA FID counter -13, NS3 helicase inh 18 and EBNA-1 inh 9.
Screening Clc1ccc(-c2csc(Nc3cccnc3)n2)cc1 returned NR3A LBD binder 15*, ZTA DNA inh 1, DNA FID counter -1, NS3 helicase inh 0, FGF22 binding 0 and EBNA-1 inh -2.
For COc1ccc(S(=O)(=O)N2CCCCN3[C@@H](CO)[C@H](c4ccc(C5=CCCC5)cc4)[C@@H]3C2)cc1 the results were FGF22 binding 0.
`O=C1OC[C@@H]2CCCN2C(=O)[C@@H](CC(=O)N(CCO)Cc2ccccc2)C/C=C\CC[C@H]1Cc1ccc(F)cc1` gave NR3A LBD binder 3 and FGF22 binding 0.
`CCOC(=O)c1sc(NC(=O)c2cc(-c3ccccc3C)nc3ccccc23)c(C#N)c1C` gave NR3A LBD binder 24*, ZTA DNA inh 3, DNA FID counter -6, NS3 helicase inh 6 and EBNA-1 inh -2.
Screening C[C@H]1CN([C@@H](C)CO)C(=O)c2cc(-c3ccncc3)cnc2O[C@H]1CN(C)C(=O)c1ccc(F)cc1 returned FGF22 binding 0.
For CNC(=O)N(O)C1N(NC(=O)Nc2ccccc2)C(=S)SC1(C)C (stereo not given) the results were NR3A LBD binder 0, ZTA DNA inh 3, DNA FID counter 1, NS3 helicase inh 8, FGF22 binding 0 and EBNA-1 inh -8.
COc1cccc(C(=O)N/N=C/c2ccc(OC3CSC3)cc2)c1 was read as NR3A LBD binder -6, ZTA DNA inh -18, DNA FID counter -5, NS3 helicase inh 11 and EBNA-1 inh 0.
`O=C(Nc1ccncc1)c1ccc(-c2ccccc2)cc1` gave NR3A LBD binder 4, ZTA DNA inh 13, DNA FID counter 5, NS3 helicase inh -10, FGF22 binding 45* and EBNA-1 inh -3.
For CC(=O)Nc1ccc(S(=O)(=O)Nc2nc3ccccc3nc2Nc2ccc(O)cc2)cc1 the results were NR3A LBD binder 17*, ZTA DNA inh -8, DNA FID counter -4, NS3 helicase inh 4, FGF22 binding 0 and EBNA-1 inh -4.
O=C(Nc1ccc(NC(=S)NC(=O)c2cccs2)cc1)c1ccco1 was read as NR3A LBD binder 13*, ZTA DNA inh 5, DNA FID counter -13, NS3 helicase inh 3, FGF22 binding 0 and EBNA-1 inh 7.
COc1ccc2c3c(n(C)c2c1)[C@@H](CO)N(Cc1ccccc1)CC31CN(C(=O)Nc2cccc(F)c2)C1 was read as FGF22 binding 0.
Screening C[C@@H]1CN([C@@H](C)CO)S(=O)(=O)c2ccc(C#CC3CCCC3)cc2O[C@@H]1CN(C)Cc1cncnc1 returned FGF22 binding 0.
Screening CC(NC(=O)c1ccc(Cl)c(Cl)c1)c1ccc(-c2ccccc2)cc1 (stereo not given) returned NR3A LBD binder 16*, ZTA DNA inh -11, DNA FID counter -4, NS3 helicase inh -4, FGF22 binding 0 and EBNA-1 inh 2.
For Cc1n[nH]c(=S)n1/N=C/c1ccccc1OCc1ccc(Cl)cc1Cl the results were NR3A LBD binder 16*, ZTA DNA inh 4, DNA FID counter -2, NS3 helicase inh 2 and EBNA-1 inh 14.
For CN1CCN(C(=O)C[C@@H]2C[C@@H]3c4cc(NC(=O)Nc5ccc(C(F)(F)F)cc5)ccc4O[C@@H]3[C@@H](CO)O2)CC1 the results were FGF22 binding 0.
`COc1cc(CNCCO)cc(Cl)c1OCc1ccc(Cl)cc1Cl` gave NR3A LBD binder -1, ZTA DNA inh -14, DNA FID counter 43*, NS3 helicase inh -60 and EBNA-1 inh -4.
CN(C)Cc1cn(CC[C@H]2CC[C@@H](NC(=O)Nc3ccccc3F)[C@@H](CO)O2)nn1 was read as FGF22 binding 0.
For CC(C)c1ccc(NC(=O)c2ccc(NS(C)(=O)=O)cc2)cc1 the results were NR3A LBD binder 20*, ZTA DNA inh 1, DNA FID counter -3, NS3 helicase inh 1, FGF22 binding 1 and EBNA-1 inh -20.
For CCOc1ccccc1NC(=O)c1nnn(CC(=O)Nc2cc(C)cc(C)c2)c1N the results were NR3A LBD binder 13*, ZTA DNA inh 12, DNA FID counter -4, NS3 helicase inh 5, FGF22 binding 0 and EBNA-1 inh 3.
Cn1c(-c2ccc3ccccc3n2)[n+](C)c2ccccc21 was read as NR3A LBD binder 1, ZTA DNA inh -10, DNA FID counter 2, NS3 helicase inh -6, FGF22 binding 0 and EBNA-1 inh 5.
For COc1ccc(S(=O)(=O)N(C)C[C@@H]2OCCCC[C@@H](C)Oc3ccc(NC(=O)Nc4cccc5ccccc45)cc3C(=O)N([C@@H](C)CO)C[C@@H]2C)cc1 the results were FGF22 binding 0.
O=C(COC(=O)Cc1ccc(Br)cc1)NC1CC1 was read as NR3A LBD binder 2, ZTA DNA inh 11 and FGF22 binding 0.
`CCCN(C)C[C@H]1Oc2ncc(C#CCC(C)C)cc2C(=O)N([C@H](C)CO)C[C@@H]1C` gave FGF22 binding 0.
Screening COc1ccc(NC(=O)N(C)C[C@H]2Oc3c(NC(=O)c4ccc(-c5nccs5)cc4)cccc3C(=O)N([C@H](C)CO)C[C@@H]2C)cc1 returned FGF22 binding 0.
Screening Cc1noc(C)c1S(=O)(=O)Nc1ccc2c(c1)CC(=O)N([C@@H](C)CO)C[C@H](C)[C@H](CN(C)S(C)(=O)=O)O2 returned FGF22 binding 0.
N#CC1CC(c2ccccc2)Nc2cc(Cl)ccc2N1 (stereo not given) was read as NR3A LBD binder 14*, ZTA DNA inh -35, DNA FID counter -6, NS3 helicase inh 4, FGF22 binding 0 and EBNA-1 inh -1.
CC(=O)NNc1nc(-c2ccc(NC(C)=O)cc2)cs1 was read as NR3A LBD binder 0, ZTA DNA inh 13, DNA FID counter -2, NS3 helicase inh -12, FGF22 binding 43 and EBNA-1 inh -7.
Screening CN(C(=O)c1cccc(NC(=O)Cc2ccc(NC(=O)C3CCCN(C(=O)C4CCCC4)C3)cc2)c1)C1CCCCC1 (stereo not given) returned NR3A LBD binder -3 and FGF22 binding 0.
